{"source": "ChEMBL document CHEMBL4665889", "about": "“Design, Synthesis, and Pharmacological Characterization of a Neutral, Non-Prodrug Thrombin Inhibitor with Good Oral Pharmacokinetics” (J Med Chem, 2020)", "key": {"[1]": {"assay": "Permeability from apical to basolateral side in human Caco2 cells incubated for 2 hrs by LC-MS/MS analysis", "assay_type": "ADME, cell-based", "settings": "Caco-2; call rule not given here", "outline": "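Caco-2 cells grown 15 d on 0.4 μm inserts, TEER ≥600 Ω. Compound (DMSO stock diluted 100-fold) in HBSS pH 7.4 with 10 mM HEPES and 20 mM glucose, added apically or basolaterally. Incubated 2 h at 37 °C and analysed by LC-MS/MS. Papp = (Vr/P0)·(1/S)·(P2/t); mean and SD.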"}, "[2]": {"assay": "Clearance in Wistar rat hepatocytes at 1 uM incubated up to 90 mins by LC-MS/MS analysis", "assay_type": "ADME, cell-based, Hepatocyte", "settings": "Wistar", "outline": "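Fresh male Wistar rat hepatocytes, 1 × 10⁶ viable cells/mL, in Williams' medium E at 37 °C, pH 7.4, with 1 μM substrate and <1% acetonitrile. Samples at 2–90 min quenched in acetonitrile and analysed by LC-MS/MS.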"}, "[3]": {"target": "T1, Nuclear receptor subfamily 1 group I member 2 (Homo sapiens, UniProt O75469)", "T1 sequence (O75469 whole entry)": "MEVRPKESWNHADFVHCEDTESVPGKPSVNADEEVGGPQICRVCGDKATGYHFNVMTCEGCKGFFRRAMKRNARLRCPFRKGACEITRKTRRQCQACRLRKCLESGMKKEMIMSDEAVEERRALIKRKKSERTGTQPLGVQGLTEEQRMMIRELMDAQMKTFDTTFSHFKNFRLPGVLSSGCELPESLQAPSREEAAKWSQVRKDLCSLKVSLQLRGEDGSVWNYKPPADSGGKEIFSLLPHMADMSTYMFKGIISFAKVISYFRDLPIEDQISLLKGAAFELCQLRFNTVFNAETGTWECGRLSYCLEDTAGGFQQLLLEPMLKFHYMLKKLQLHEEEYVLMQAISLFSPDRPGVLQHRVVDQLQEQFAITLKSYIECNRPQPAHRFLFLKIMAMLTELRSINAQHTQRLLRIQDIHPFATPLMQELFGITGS", "assay": "Activation of human PXR expressed in human HepG2 cells", "assay_type": "ADME, cell-based", "outline": "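HepG2 cells transiently co-transfected with human PXR and a luciferase reporter under the human CYP3A4 promoter, 48 h before readout. 24 h after seeding, 1:3 serial dilutions (2 nM to 50 μM, 0.5% DMSO) added. Luminescence normalized to rifampicin (100%) and DMSO (0%). MEC is the lowest concentration raising signal above 4-fold SD of DMSO background.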"}, "Plasma": {"tested_on": "Plasma", "assay": "Anticoagulation activity in human plasma assessed as drug level causing doubling of prothrombin time incubated for 3 mins", "assay_type": "functional", "settings": "0.05 h", "outline": "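Citrated human plasma (0.11 M citrate 1:9, spun ~4000g 15 min) incubated with compound at 37 °C for 3 min. Clotting started with thromboplastin and time to coagulation recorded. Value is the concentration doubling clotting time (PT or aPTT).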"}, "Cytochrome P450": {"tested_on": "Cytochrome P450", "assay": "Inhibition of CYP450 (unknown origin) at 20 uM", "assay_type": "ADME, protein assay", "settings": "human"}, "[4]": {"assay": "MRT in Wistar Hannover rat at 0.3 to 0.5 mg/kg, iv by LC-MS/MS analysis", "assay_type": "ADME, organism-based", "settings": "in vivo, dose 0.3-0.5 mg/kg, time <=24 hrs", "outline": "(§1)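 Male Wistar Hannover rats, catheterized under isoflurane; one day later iv injection into lateral tail vein at 0.3 to 0.5 mg/kg in plasma containing 2% DMSO. Blood sampled via catheter from 0.033 to 24 h. Plasma precipitated with acetonitrile, analysed by LC-MS/MS (10 mM ammonium acetate pH 3.0/acetonitrile gradient). PK parameters calculated from plasma concentrations.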"}, "[5]": {"assay": "AUC/dose in Wistar Hannover rat at 0.3 to 0.5 mg/kg, iv by LC-MS/MS analysis", "assay_type": "ADME, organism-based", "settings": "in vivo, dose 0.3-0.5 mg/kg, time <=24 hrs", "outline": "as §1"}, "[6]": {"assay": "Blood clearance in Wistar Hannover rat at 0.3 to 0.5 mg/kg, iv by LC-MS/MS analysis", "assay_type": "ADME, organism-based", "settings": "whole blood, dose 0.3-0.5 mg/kg, time <=24 hrs", "outline": "as §1"}, "[7]": {"assay": "Ratio of drug level in blood to plasma in Wistar Hannover rat at 0.3 to 0.5 mg/kg, iv by LC-MS/MS analysis", "assay_type": "ADME, organism-based", "settings": "blood and plasma, dose 0.3-0.5 mg/kg, time <=24 hrs"}, "[8]": {"assay": "Volume of distribution at steady state in Wistar Hannover rat at 0.3 to 0.5 mg/kg, iv by LC-MS/MS analysis", "assay_type": "ADME, organism-based", "settings": "in vivo, dose 0.3-0.5 mg/kg, time <=24 hrs, read-out: Vdss", "outline": "as §1"}, "[9]": {"assay": "Half life in Wistar Hannover rat at 0.3 to 0.5 mg/kg, iv by LC-MS/MS analysis", "assay_type": "ADME, organism-based", "settings": "in vivo, dose 0.3-0.5 mg/kg, time <=24 hrs", "outline": "as §1"}, "[10]": {"assay": "Oral bioavailability in Wistar Hannover rat at 1 mg/kg by LC-MS/MS analysis", "assay_type": "ADME, organism-based", "settings": "in vivo, time <=24 hrs", "outline": "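Catheterized male Wistar Hannover rats dosed by gavage at 1 mg/kg in 10% ethanol/40% PEG/50% water. Blood taken via catheter at 0.083 to 24 h. Plasma precipitated with acetonitrile and analysed by LC-MS/MS. Bioavailability derived against iv dosing at 0.3 to 0.5 mg/kg.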"}, "[11]": {"target": "T1, Nuclear receptor subfamily 1 group I member 2", "assay": "Activation of human PXR human hepatocytes assessed as induction of CYP3A4 mRNA expression incubated for 48 hrs by qPCR analysis", "assay_type": "ADME, tissue-based, Hepatocyte", "outline": "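Human hepatocytes in collagen sandwich, cultured 1 d, then treated with eight 1:3 serial concentrations for 2 consecutive days with daily media change. mRNA isolated on magnetic beads, reverse transcribed, and quantified by TaqMan qRT-PCR against actin/tubulin. Fold induction over vehicle by ΔΔCt; NOEL reported.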"}}, "data": [{"smiles": "COc1cc(C(=O)N2CC[C@@H](O)[C@H](C)C2)cc2nc(NCc3cccc(Cl)c3)oc12", "values": [{"measurement": "Papp A→B at 2 h", "setting": "[1]", "value": 12.6, "unit": "×10⁻⁶ cm/s"}, {"measurement": "CLhep predicted at 1 µM", "setting": "[2]", "value": 38.3, "unit": "mL/min/kg"}, {"measurement": "MEC", "setting": "[3]", "value": 0.69, "unit": "µM"}, {"measurement": "2PT", "setting": "Plasma", "value": 6, "unit": "µM"}, {"measurement": "inhibition (INH)", "setting": "Cytochrome P450", "value": "Not Active"}, {"measurement": "MRT", "setting": "[4]", "value": 1.1, "unit": "h"}, {"measurement": "AUC/dose", "setting": "[5]", "value": 0.48, "unit": "kg·h/L"}, {"measurement": "clearance", "setting": "[6]", "value": 28.3, "unit": "mL/min/kg"}, {"measurement": "blood plasma ratio", "setting": "[7]", "value": 1.24}, {"measurement": "Vd", "setting": "[8]", "value": 2.4, "unit": "L/kg"}, {"measurement": "half-life", "setting": "[9]", "value": 1.3, "unit": "h"}, {"measurement": "bioavailability", "setting": "[10]", "value": 46, "unit": "%"}, {"measurement": "NOAEL", "setting": "[11]", "value": 370, "unit": "ng/mL"}]}]}
